Experimental data: ChEMBL document CHEMBL1177875, “Antitumor activity of (-)-alpha-bisabolol-based thiosemicarbazones against human tumor cell lines” (2010)

Legend:
Assay type in all cases: functional
NCI-H460 = test: Cytotoxicity against human NCI-H460 cells by sulforhodamine B assay; settings: for CC50: read-out: LC50 (the source's name)
Summary of the method: (§1)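 Growth of the human tumor cell line was read colorimetrically with sulforhodamine B, following the NCI standard protocol, with doxorubicin as positive control. Compounds were tested at four concentrations in 10-fold dilutions (0.25 to 250). Dose-response curves gave GI50 (the concentration for 50% growth inhibition), TGI (total growth inhibition) and LC50 (50% cell death).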

MCF7 = test: Cytotoxicity against human MCF7 cells by sulforhodamine B assay; settings: for CC50: read-out: LC50 (the source's name); summary of the method: as §1
[1] = Cytotoxicity against human PCO3 cells by sulforhodamine B assay; settings: for CC50: read-out: LC50 (the source's name); summary of the method: as §1
UACC-62 = test: Cytotoxicity against human UACC62 cells by sulforhodamine B assay; summary of the method: as §1
K562 = test: Cytotoxicity against human K562 cells by sulforhodamine B assay; settings: for CC50: read-out: LC50 (the source's name); summary of the method: as §1
OVCAR-3 = test: Cytotoxicity against human OVCAR-3 cells by sulforhodamine B assay; settings: for CC50: read-out: LC50 (the source's name); summary of the method: as §1
[2] = Cytotoxicity against human NCI/ADR cells by sulforhodamine B assay; settings: NCI/ADR-RES; for CC50: read-out: LC50 (the source's name); summary of the method: as §1
HT-29 = test: Cytotoxicity against human HT-29 cells by sulforhodamine B assay; settings: for CC50: read-out: LC50 (the source's name); summary of the method: as §1

| Structure (SMILES) | GI50 (NCI-H460) | TGI (NCI-H460) | CC50 (NCI-H460) | GI50 (MCF7) | TGI (MCF7) | CC50 (MCF7) | GI50 [1] | TGI [1] | CC50 [1] | GI50 (UACC-62) | LC50 (50% cell kill) (UACC-62) | TGI (UACC-62) | GI50 (K562) | TGI (K562) | CC50 (K562) | GI50 (OVCAR-3) | TGI (OVCAR-3) | CC50 (OVCAR-3) | GI50 [2] | TGI [2] | further results |
| --- | --- | --- | --- | --- | --- | --- | --- | --- | --- | --- | --- | --- | --- | --- | --- | --- | --- | --- | --- | --- | --- |
| CC1=CC[C@@H]([C@@](C)(O)CCCC(C)(C)NC(=S)N/N=C\c2cccc(Cl)c2)CC1 | 44.3 µM | > 100 µM | > 100 µM | 7.35 µM | 19.5 µM | 45.9 µM | 11.2 µM | 37.8 µM | 57 µM | 7.81 µM | 42.7 µM | 18.1 µM | 0.03 µM | 1.06 µM | 56.3 µM | 8.27 µM | 26.5 µM | 48 µM | 7.35 µM | 31.9 µM | CC50 [2]: > 100 µM; GI50 (HT-29): 6.89 µM; TGI (HT-29): 16.5 µM; CC50 (HT-29): 45.9 µM |
| CC1=CC[C@@H]([C@@](C)(O)CCCC(C)(C)NC(=S)N/N=C\c2ccccc2[N+](=O)[O-])CC1 | 20.6 µM | > 100 µM | > 100 µM | 18.6 µM | > 100 µM | > 100 µM | 39.9 µM | > 100 µM | > 100 µM | 6.05 µM | 49.3 µM | 16.6 µM | 0.19 µM | 7.84 µM | > 100 µM | 7.39 µM | 16.2 µM | 41.9 µM | 20.4 µM | > 100 µM | CC50 [2]: > 100 µM; GI50 (HT-29): 6.94 µM; TGI (HT-29): 16.8 µM; CC50 (HT-29): 44.4 µM |
| COc1ccc(/C=N\NC(=S)NC(C)(C)CCC[C@](C)(O)[C@@H]2CC=C(C)CC2)cc1 | 5.1 µM | > 100 µM | > 100 µM | 6.5 µM | 94.9 µM | > 100 µM | 7.66 µM | 76 µM | > 100 µM | 7.42 µM | 48.5 µM | 22.1 µM | 0.22 µM | 34.9 µM | > 100 µM | 6.5 µM | 15.8 µM | 46.2 µM | 6.73 µM | 57 µM | CC50 [2]: > 100 µM; GI50 (HT-29): 7.42 µM; TGI (HT-29): 35.1 µM; CC50 (HT-29): > 100 µM |
| CC1=CC[C@@H]([C@@](C)(O)CCCC(C)(C)NC(=S)N/N=C\c2ccccc2Cl)CC1 | 24.6 µM | > 100 µM | > 100 µM | 31.2 µM | > 100 µM | > 100 µM | 18.8 µM | > 100 µM | > 100 µM | 53.3 µM | > 100 µM | > 100 µM | 0.15 µM | 4.11 µM | 8.5 µM | 42 µM | > 100 µM | > 100 µM | > 100 µM | > 100 µM | CC50 [2]: > 100 µM; GI50 (HT-29): 23.7 µM; TGI (HT-29): > 100 µM; CC50 (HT-29): > 100 µM |
| CC1=CC[C@@H]([C@@](C)(O)CCCC(C)(C)NC(=S)N/N=C(/C)c2ccccc2)CC1 | 12.6 µM | > 100 µM | > 100 µM | 23.6 µM | 62.9 µM | > 100 µM | 19.9 µM | > 100 µM | > 100 µM | 22.4 µM | > 100 µM | 93.3 µM | 0.01 µM | 0.07 µM | 1.54 µM | 14.3 µM | 59.5 µM | > 100 µM | 0.75 µM | > 100 µM | CC50 [2]: > 100 µM; GI50 (HT-29): 28.4 µM; TGI (HT-29): > 100 µM; CC50 (HT-29): > 100 µM |
| CC1=CC[C@@H]([C@@](C)(O)CCCC(C)(C)NC(=S)NN=C(c2ccccc2)c2ccccc2)CC1 | 13.5 µM | > 100 µM | > 100 µM | 36.7 µM | > 100 µM | > 100 µM | > 100 µM | > 100 µM | > 100 µM | > 100 µM | > 100 µM | > 100 µM | 1.94 µM | 4.19 µM | 10.3 µM | > 100 µM | > 100 µM | > 100 µM | 3.31 µM | > 100 µM | CC50 [2]: > 100 µM; GI50 (HT-29): > 100 µM; TGI (HT-29): > 100 µM; CC50 (HT-29): > 100 µM |
| CC1=CC[C@@H]([C@@](C)(O)CCCC(C)(C)NC(=S)N/N=C\c2ccc(N(C)C)cc2)CC1 | 19.6 µM | > 100 µM | > 100 µM | 14 µM | > 100 µM | > 100 µM | 13.7 µM | > 100 µM | > 100 µM | > 100 µM | > 100 µM | > 100 µM | 0.08 µM | 42 µM | > 100 µM | 3.6 µM | > 100 µM | > 100 µM | 25.2 µM | > 100 µM | CC50 [2]: > 100 µM; GI50 (HT-29): 27.7 µM; TGI (HT-29): > 100 µM; CC50 (HT-29): > 100 µM |
